In ChEMBL document CHEMBL4428128, “Design, synthesis, crystal structure, biological evaluation and molecular docking studies of carbazole-arylpiperazine derivatives” (Bioorg Med Chem, 2016):

What was measured:
[1] = target: T1, Alpha-1A adrenergic receptor (Rattus norvegicus, UniProt P43140); experiment: Antagonistic activity at alpha1A adrenoceptor in Sprague-Dawley rat vas deferens assessed as inhibition of noradrenaline-induced contractions after 0.5 hrs in presence of alpha2/beta adrenoceptor blocker yohimbine, propranolol by Schild plot analysis; settings: read-out: pA2 (converted)
T1 sequence (P43140 whole entry): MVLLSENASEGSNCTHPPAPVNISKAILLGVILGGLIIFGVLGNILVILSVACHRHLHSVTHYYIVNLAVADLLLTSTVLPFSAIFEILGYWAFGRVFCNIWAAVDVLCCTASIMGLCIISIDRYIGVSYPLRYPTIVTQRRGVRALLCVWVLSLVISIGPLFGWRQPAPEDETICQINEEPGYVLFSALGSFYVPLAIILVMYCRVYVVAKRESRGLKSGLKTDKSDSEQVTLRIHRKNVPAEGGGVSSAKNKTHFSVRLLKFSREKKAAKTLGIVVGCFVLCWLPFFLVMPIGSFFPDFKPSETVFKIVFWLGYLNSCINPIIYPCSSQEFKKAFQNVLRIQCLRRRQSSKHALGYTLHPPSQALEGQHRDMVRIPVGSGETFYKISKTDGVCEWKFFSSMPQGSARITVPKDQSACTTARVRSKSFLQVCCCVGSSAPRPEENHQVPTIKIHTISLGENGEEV

[2] = target: T2, Alpha-1B adrenergic receptor (Rattus norvegicus, UniProt P15823); experiment: Antagonistic activity at alpha1B adrenoceptor in Sprague-Dawley rat spleen assessed as inhibition of noradrenaline-induced contractions after 0.5 hrs in presence of alpha2/beta adrenoceptor blocker yohimbine, propranolol by Schild plot analysis; type: tissue-based; settings: read-out: pA2 (converted)
T2 sequence (P15823 whole entry): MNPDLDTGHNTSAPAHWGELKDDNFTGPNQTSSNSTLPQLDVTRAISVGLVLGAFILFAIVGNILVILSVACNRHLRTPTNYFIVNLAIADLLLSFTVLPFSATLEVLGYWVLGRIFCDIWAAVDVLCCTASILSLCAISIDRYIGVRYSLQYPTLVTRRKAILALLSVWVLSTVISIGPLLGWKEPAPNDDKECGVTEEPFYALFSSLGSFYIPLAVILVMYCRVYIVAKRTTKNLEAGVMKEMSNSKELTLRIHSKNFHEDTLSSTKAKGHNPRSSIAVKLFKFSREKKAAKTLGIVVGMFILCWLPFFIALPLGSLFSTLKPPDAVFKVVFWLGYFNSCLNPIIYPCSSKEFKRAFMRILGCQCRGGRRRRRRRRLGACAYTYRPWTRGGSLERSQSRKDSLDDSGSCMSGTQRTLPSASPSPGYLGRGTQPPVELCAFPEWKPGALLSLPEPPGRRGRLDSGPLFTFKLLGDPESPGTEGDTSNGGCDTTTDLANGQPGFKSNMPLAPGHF

[3] = target: T3, Alpha-1D adrenergic receptor (Rattus norvegicus, UniProt P23944); experiment: Antagonistic activity at alpha1D adrenoceptor in Sprague-Dawley rat thoracic aorta assessed as inhibition of noradrenaline-induced contractions after 0.5 hrs in presence of alpha2/beta adrenoceptor blocker yohimbine, propranolol by Schild plot analysis; settings: read-out: pA2 (converted)
T3 sequence (P23944 whole entry): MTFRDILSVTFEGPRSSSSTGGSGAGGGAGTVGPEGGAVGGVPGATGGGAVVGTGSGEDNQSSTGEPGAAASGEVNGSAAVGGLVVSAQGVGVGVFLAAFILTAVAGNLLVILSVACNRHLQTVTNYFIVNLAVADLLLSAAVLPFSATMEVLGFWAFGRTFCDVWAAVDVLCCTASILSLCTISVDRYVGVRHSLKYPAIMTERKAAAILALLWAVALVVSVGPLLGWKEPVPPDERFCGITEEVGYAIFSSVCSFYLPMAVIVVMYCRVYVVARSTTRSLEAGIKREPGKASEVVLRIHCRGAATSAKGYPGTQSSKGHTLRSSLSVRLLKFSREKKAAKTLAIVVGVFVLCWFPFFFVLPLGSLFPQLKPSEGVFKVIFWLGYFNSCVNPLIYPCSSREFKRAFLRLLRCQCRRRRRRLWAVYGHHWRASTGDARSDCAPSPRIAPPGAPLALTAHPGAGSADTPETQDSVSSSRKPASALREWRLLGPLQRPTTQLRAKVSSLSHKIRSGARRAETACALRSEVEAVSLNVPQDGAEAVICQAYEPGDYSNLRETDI
Method in brief: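 Isolated tissue rings (aorta rings about 4 mm) held in Krebs–Henseleit buffer (pH 7.4, 37 °C, O2/CO2 19:1), equilibrated 1.5 h under optimal tension, primed three times with noradrenaline, then washed. Antagonist preincubated 0.5 h. Noradrenaline concentration–response curves run 1 h apart, without and with antagonist, in continuous yohimbine and propranolol. Responses expressed as % of pre-incubation NA Emax.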

Rattus norvegicus [4] = species: Rattus norvegicus; experiment: Selectivity ratio of antilog of change in pA2 for alpha1D adrenoceptor in Sprague-Dawley rat thoracic aorta to antilog of change in pA2 for alpha1A adrenoceptor in Sprague-Dawley rat vas deferens
Rattus norvegicus [5] = species: Rattus norvegicus; experiment: Selectivity ratio of antilog of change in pA2 for alpha1D adrenoceptor in Sprague-Dawley rat thoracic aorta to antilog of change in pA2 for alpha1B adrenoceptor in Sprague-Dawley rat spleen
Rattus norvegicus [6] = species: Rattus norvegicus; experiment: Selectivity ratio of antilog of change in pA2 for alpha1A adrenoceptor in Sprague-Dawley rat vas deferens to antilog of change in pA2 for alpha1B adrenoceptor in Sprague-Dawley rat spleen

| Kb [1] [nM] | Kb [2] [nM] | Kb [3] [nM] | Selectivity ratio (Rattus norvegicus [4]) | Selectivity ratio (Rattus norvegicus [5]) | Selectivity ratio (Rattus norvegicus [6]) | Structure (SMILES) |
| --- | --- | --- | --- | --- | --- | --- |
| 1860 | 6920 | 87.1 | 21.4 | 79.4 | 3.7 | COc1ccc(N2CCN(CC(O)COc3cccc4[nH]c5ccccc5c34)CC2)cc1 (configuration not stated) |
| 437 | 74.1 | 141 | 3.1 | 0.5 | 0.2 | COc1ccc(OC)c(N2CCN(CC(O)COc3cccc4[nH]c5ccccc5c34)CC2)c1 (configuration not stated) |
